Measured values from different studies.
Lines come from different studies, so protocols differ.
CYP2C9: Cytochrome P450 2C9 (CYP2C9, Homo sapiens, UniProt P11712)
CYP2C8: Cytochrome P450 2C8 (CYP2C8, Homo sapiens, UniProt P10632)

SMILES	target or system	assay	system	setting	quantity	value
OCc1ccc(-c2nn(Cc3ccccc3)c3ccccc23)o1	–	metabolic stability	rat, liver microsomes	1 µM, pH 7.4	half-life	6 min
Cc1cccc(-c2nnc(N[C@@H](Cc3ccc(C#N)cc3)C(=O)N3CCc4ccccc43)o2)c1	–	metabolic stability	rat, liver microsomes	10 µM, pH 7.4	half-life	18 min
CC(=O)O[C@H]1[C@H](O[C@H]2CC[C@]34C[C@]35CC[C@]3(C)[C@@H]([C@@]6(C)CC[C@@H](C(C)(C)O)O6)[C@@H](O)C[C@@]3(C)[C@@H]5C[C@H](O[C@@H]3O[C@H](CO)[C@@H](O)[C@H](O)[C@H]3O)[C@H]4C2(C)C)OC[C@@H](OC(C)=O)[C@@H]1O	CYP2C9	enzyme activity, inhibitor	human, liver microsomes	–	IC50	116 µM
NCc1ccc(-c2nn(Cc3ccncc3)c3ccccc23)o1	–	–	male CD-1 mouse, plasma	oral, 10 mg/kg	bioavailability	15%
CN(C)C(=O)c1cc2cnc(Nc3ccc(-c4ccc5c(=O)cc(N6CCOCC6)oc5c4)cc3)nc2n1C1CCCC1.Cl	–	–	BALB/c mouse, plasma	oral, 20 mg/kg	AUC	7810 ng·h/mL
Cc1ccc(OCC(=O)N[C@@H](Cc2c[nH]c3ccccc23)C(=O)OC(C)C)cc1	–	chemical stability	simulated intestinal fluid	–	half-life	> 300 min
C=C(F)C(=O)N1CCN(c2nc(OC[C@@H]3CCCN3C)nc3c2CCN(c2cccc4cccc(Cl)c24)C3)C[C@@H]1CC#N	–	chemical stability, HPLC	glutathione solution	5 µM, pH 7.4	half-life	520 min
COc1cc(Cn2nc(-c3ccc(CO)o3)c3ccccc32)ccn1	–	metabolic stability	rat, liver microsomes	1 µM, pH 7.4	half-life	7 min
CSc1ccccc1C(=O)NCCn1cc(C(=O)NCc2cccc(C)n2)c(=O)c2cc3c(cc21)OCO3	CYP2C8	enzyme activity, inhibitor	human, liver microsomes	20 min, without NADPH, with preincubation	IC50	> 100 µM
N#Cc1ccc(C[C@@H](Nc2c(Nc3ccc(F)cc3)c(=O)c2=O)C(=O)N2CCc3ccccc32)cc1	–	metabolic stability	rat, liver microsomes	10 µM, pH 7.4	half-life	15 min
CC(C)(O)[C@@H]1CC[C@](C)([C@H]2[C@@H](O)C[C@@]3(C)[C@@H]4C[C@H](O[C@@H]5O[C@H](CO)[C@@H](O)[C@H](O)[C@H]5O)[C@H]5C(C)(C)[C@@H](O[C@@H]6OC[C@@H](O)[C@H](O)[C@H]6O)CC[C@@]56C[C@@]46CC[C@]23C)O1	CYP2C9	enzyme activity, inhibitor	human, liver microsomes	–	IC50	> 200 µM
CSc1ccccc1C(=O)NCCn1cc(C(=O)NCc2cccc(C)n2)c(=O)c2cc3c(cc21)OC(F)(F)O3	CYP2C8	enzyme activity, inhibitor	human, liver microsomes	20 min, without NADPH, with preincubation	IC50	> 100 µM
